MrgX1 antag: antagonists of human MrgX1 receptor, primary screen, HEK293 cells, Fluo-4 calcium flux; Mas-related G-protein coupled receptor member X1 (Homo sapiens), Q96LB2; BAM8-22 antagonism; active compounds read low; B-score at 10 µM; actives 1.3% (n = 310,000); AID 588676, 2011;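 active = calcium-response B-score plate-corrected more than 3 library SD below zero, starting fluorescence within 5 deviations, no agonist response on first addition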;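 note: peak minus trough fluorescence over baseline after final BAM8-22 challenge near maximal dose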
Target sequence (Q96LB2 whole entry, looked up): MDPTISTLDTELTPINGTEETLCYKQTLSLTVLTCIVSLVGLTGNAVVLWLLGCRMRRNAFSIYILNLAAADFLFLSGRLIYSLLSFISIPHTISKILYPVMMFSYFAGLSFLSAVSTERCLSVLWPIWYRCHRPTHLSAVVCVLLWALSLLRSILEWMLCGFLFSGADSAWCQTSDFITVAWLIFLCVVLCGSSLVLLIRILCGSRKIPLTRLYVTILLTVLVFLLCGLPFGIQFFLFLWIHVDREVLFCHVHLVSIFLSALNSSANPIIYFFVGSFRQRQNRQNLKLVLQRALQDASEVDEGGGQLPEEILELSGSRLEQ
MrgX1 ag: agonists of human MrgX1 receptor, primary screen, HEK293 cells, Fluo-4 calcium flux. Mas-related G-protein coupled receptor member X1 (Homo sapiens), Q96LB2. actives 0.44% (n = 310,000). Fluo-4 calcium fluorescence, agonist mode; active compounds read high. B-score at 10 µM. AID 588627, 2011;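 active = calcium response B-score plate-corrected fluorescence ratio at least 3 library SD, with starting fluorescence B-score inside 5 SD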
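System – MrgX1-expressing HEK293 cells · Incubation – cells plated overnight, dye loaded 0.5 h 37 °C, 0.5 h room temperature · Technique – kinetic Fluo-4 NW fluorescence of intracellular calcium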
RGS4 inh: RGS4 inhibitors, primary screen, cell-based, HEK293 M3R inducible RGS4, calcium flux. Regulator of G-protein signaling 4 (Homo sapiens), P49798. Fluo-4 calcium flux; active compounds read high; triggered by carbachol at its EC20. B-score at 10 µM. actives 0.45% (n = 310,000). AID 463165, 2010;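 active = B-score, a plate-corrected calcium signal, over three deviations above library mean, with baseline fluorescence within five deviations of library mean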;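 note: RGS4 expression induced by doxycycline in cells with stable M3 receptor; B-score is computed from the integrated fluorescence ratio over baseline after carbachol; higher B-score means a larger calcium signal and so more RGS4 inhibition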
Target sequence (P49798 whole entry, looked up): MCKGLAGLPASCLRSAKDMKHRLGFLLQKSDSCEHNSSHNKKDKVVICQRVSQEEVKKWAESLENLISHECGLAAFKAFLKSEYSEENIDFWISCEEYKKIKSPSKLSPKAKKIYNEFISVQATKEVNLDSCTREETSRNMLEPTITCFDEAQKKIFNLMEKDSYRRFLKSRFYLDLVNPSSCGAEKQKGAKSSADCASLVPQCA
Kir21 block: inhibitors of mouse Kir2.1 inward-rectifier potassium channel. Inward rectifier potassium channel 2 (Mus musculus), P35561. HEK293-Kir2.1, FluxOR thallium flux fluorescence; active compounds read low. B-score at 10 µM. actives 0.85% (n = 310,000). AID 1672, 2009;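 active = fluorescence ratio B-score at or below minus 3 SD of library scores, with starting-brightness B-score within 2 SD, cut at about -4.2 in these data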;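 note: channel flux triggered by added potassium and thallium sulfate stimulus; B-score of peak minus minimum fluorescence over baseline after thallium stimulus; more negative B-score means stronger Kir2.1 block with less thallium influx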
RGS4 pot: RGS4 potentiators or activators, primary screen, cell-based, HEK293 M3R inducible RGS4, calcium flux | carbachol calcium flux Fluo4; active compounds read low | B-score at 10 µM | actives 0.92% (n = 310,000);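 active = B-score of the integrated calcium signal more than 4 SD below the library mean, with starting fluorescence not abnormally high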;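 note: negative B-score means reduced calcium response which marks RGS4 activation or potentiation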
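System – HEK293 FlpIn-TREx cells, stable M3R, doxycycline-inducible RGS4 · Reagent – ECmax carbachol challenge · Times – compound preincubation 20 min at room temperature before agonist · Technique – Fluo4 fluorescence kinetic imaging of calcium · Measure – B score of integrated Fluo4 ratio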
MrgX1 PAM: positive allosteric modulators of MrgX1, primary screen, HEK293 cells, Fluo-4 calcium flux. Mas-related G-protein coupled receptor member X1 (Homo sapiens), Q96LB2. FDSS; active compounds read high. B-score at 10 µM. actives 0.63% (n = 310,000). AID 588675, 2011;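 active = plate-corrected calcium response at least 3 library SD above typical, normal starting fluorescence, not activating the receptor alone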;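 note: compound read alongside a low EC10 to EC30 dose of BAM8-22 agonist; peak minus trough fluorescence over baseline measured at the second addition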
Active calls of the source: *. Compounds with a hit are over-represented: about 4.1% of the library has one in this group of screens.

COC(=O)c1sc(S(=O)(=O)Nc2ccc(C)cc2)c(C(=O)OC)c1C was read as MrgX1 antag inactive, MrgX1 ag inactive, RGS4 inh inactive, Kir21 block 0.8, RGS4 pot inactive and MrgX1 PAM inactive.
COc1ccc(C2CCCN2CC(O)COc2ccccc2C(C)C)cc1 (centres undefined) was read as MrgX1 antag inactive, MrgX1 ag inactive, RGS4 inh inactive, Kir21 block -11*, RGS4 pot inactive and MrgX1 PAM inactive.
Screening C=CCn1c(SCC(=O)c2cc(C)n(C(C)COC)c2C)nc2sc(C)c(C)c2c1=O (centres undefined) returned MrgX1 antag inactive, MrgX1 ag inactive, RGS4 inh inactive, Kir21 block 1.4, RGS4 pot -7.5* and MrgX1 PAM inactive.
For C/C=C\C=C/C(=O)Nc1cccc(C2=NOC3(C2)C[C@@H](C(N)=O)N(C(=O)CCCCC)C3)c1 (some centres undefined) the results were MrgX1 antag inactive, MrgX1 ag inactive, RGS4 inh inactive, Kir21 block 0.08, RGS4 pot inactive and MrgX1 PAM inactive.
Cc1[nH]nc2c1C(c1ccc(O)cc1)C1=C(CC(C)(C)CC1=O)N2 (centres undefined) was read as MrgX1 antag inactive, MrgX1 ag inactive, RGS4 inh inactive, Kir21 block -0.04, RGS4 pot inactive and MrgX1 PAM inactive.
For O=C(NCc1ccco1)/C(=C/c1ccc(Cl)cc1)NC(=O)c1ccco1 the results were MrgX1 antag inactive, MrgX1 ag inactive, RGS4 inh inactive, Kir21 block 1.3, RGS4 pot inactive and MrgX1 PAM inactive.
Screening CCOc1ccc(NS(=O)(=O)c2ccc(C(=O)NCC(c3cccs3)N3CCOCC3)cc2)cc1 (centres undefined) returned MrgX1 antag -6.5*, MrgX1 ag inactive, RGS4 inh inactive, Kir21 block 0.1, RGS4 pot inactive and MrgX1 PAM inactive.
For COc1ccc2c(c1)cc1n2CCN2CCCN=C12 the results were MrgX1 antag inactive, MrgX1 ag inactive, RGS4 inh inactive, Kir21 block 1.1, RGS4 pot inactive and MrgX1 PAM inactive.
For CCOc1ccc(CCNS(=O)(=O)c2cn(C)cn2)cc1OCC the results were MrgX1 antag inactive, MrgX1 ag inactive, RGS4 inh inactive, Kir21 block -0.94, RGS4 pot inactive and MrgX1 PAM inactive.
For CNC(=O)NC(=O)COc1c(F)c(F)cc(F)c1F the results were MrgX1 antag inactive, MrgX1 ag inactive, RGS4 inh inactive, Kir21 block 1.4, RGS4 pot inactive and MrgX1 PAM inactive.
For Nc1ccccc1-c1nc2ccccc2[nH]1 the results were MrgX1 antag inactive, MrgX1 ag inactive, RGS4 inh inactive, Kir21 block 0.67, RGS4 pot inactive and MrgX1 PAM inactive.
Screening CCOC(=O)c1ccc(Nc2nc(-c3cccnc3)nc3ccccc23)cc1 returned MrgX1 antag inactive, MrgX1 ag inactive, RGS4 inh inactive, Kir21 block -0.74, RGS4 pot -7.1* and MrgX1 PAM inactive.
CCC(C)(C)NC(=O)c1ccccc1Oc1ccccc1 was read as MrgX1 antag inactive, MrgX1 ag inactive, RGS4 inh inactive, Kir21 block -2.2, RGS4 pot inactive and MrgX1 PAM inactive.
Screening O=[N+]([O-])c1ccc(O)c(/C=N/NC2=NS(=O)(=O)c3ccccc32)c1 returned MrgX1 antag inactive, MrgX1 ag inactive, RGS4 inh inactive, Kir21 block 0.01, RGS4 pot inactive and MrgX1 PAM 8.5*.
CCc1ccc(C(O)(CNCc2ccccc2)c2ccccc2)cc1 (centres undefined) was read as MrgX1 antag inactive, MrgX1 ag inactive, RGS4 inh inactive, Kir21 block -8.9*, RGS4 pot inactive and MrgX1 PAM inactive.
For Cc1cc(O)c2c(-c3ccccc3)cc(=O)oc2c1 the results were MrgX1 antag inactive, MrgX1 ag 44* and MrgX1 PAM inactive.
Screening NC(=O)CN1CCN(S(=O)(=O)c2ccc(Cl)cc2)CC1 returned MrgX1 antag inactive, MrgX1 ag inactive, RGS4 inh inactive, Kir21 block 0.16, RGS4 pot inactive and MrgX1 PAM inactive.
For COC(=O)Cc1ccc(NC(=S)NCc2ccccc2OC)cc1 the results were MrgX1 antag inactive, MrgX1 ag inactive, RGS4 inh inactive, Kir21 block -0.02, RGS4 pot inactive and MrgX1 PAM inactive.
For COc1cccc(COC(=O)c2c(C)nn(-c3ccccc3)c2Cl)c1OC the results were MrgX1 antag inactive, MrgX1 ag inactive, RGS4 inh inactive, Kir21 block 0.17, RGS4 pot inactive and MrgX1 PAM inactive.
COc1ccc(Cc2nc(-c3cccnc3)no2)cc1OC was read as MrgX1 antag inactive, MrgX1 ag inactive, RGS4 inh inactive, Kir21 block -1.5, RGS4 pot inactive and MrgX1 PAM inactive.
O=C(COC(=O)c1cc([N+](=O)[O-])ccc1N1CCOCC1)Nc1ccc(Cl)cc1 was read as MrgX1 antag -8.3*, MrgX1 ag inactive, RGS4 inh inactive, Kir21 block 1.5, RGS4 pot inactive and MrgX1 PAM inactive.
`CCN1C(=O)/C(=C\N2CCN(C)CC2)SC1=S` gave MrgX1 antag -4.6*, MrgX1 ag inactive, RGS4 inh inactive, Kir21 block 1.3, RGS4 pot inactive and MrgX1 PAM inactive.
Screening CC1(C)Cc2c(cnn2-c2cccc(F)c2)C(NC(=O)Cn2cccn2)C1 (centres undefined) returned MrgX1 antag inactive, MrgX1 ag inactive, RGS4 inh inactive, Kir21 block 0.03, RGS4 pot inactive and MrgX1 PAM inactive.
Screening CO/N=C(/CS(=O)c1ccc(Br)cc1)c1ccc(OC)cc1 (centres undefined) returned MrgX1 antag inactive, MrgX1 ag inactive, RGS4 inh inactive, Kir21 block -8.9*, RGS4 pot inactive and MrgX1 PAM inactive.
Clc1ccc(/C=C/c2nc3ccccc3[nH]2)cc1 was read as MrgX1 antag inactive, MrgX1 ag inactive, RGS4 inh inactive, Kir21 block 1.2, RGS4 pot inactive and MrgX1 PAM inactive.
`COc1ccccc1NS(=O)(=O)c1cc(NC(=O)c2sccc2C)ccc1N1CCCC1` gave MrgX1 antag inactive, MrgX1 ag inactive, RGS4 inh inactive, Kir21 block -0.37, RGS4 pot inactive and MrgX1 PAM inactive.

High-throughput results: PubChem BioAssay, Johns Hopkins Ion Channel Center
